A short description of experiment [1]: Antagonistic activity of compound was measured for bradykinin receptor in guinea pig ileum. It counts as functional, tissue-based. As to conditions: Cavia porcellus, read-out: pA2 (converted). In short, it runs like this:
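Guinea pig ileal longitudinal muscle strips, which express only B2 receptors. Cumulative bradykinin dose-response curves were run without and with increasing antagonist concentrations (0.1-0.3 μM), and antagonism was expressed as pA2. Agonist activity was also checked at concentrations up to 10 μM.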

A short description of experiment [2]: Binding affinity of compound was measured for bradykinin receptor in guinea pig ileum. It counts as tissue-based, Cavia porcellus.
The nature of experiment [3]: Antagonistic activity of compound was measured in SV-T2 cells. It counts as functional, cell-based. Conditions: Mus musculus, read-out: pA2 (converted). The essentials: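 SV-T2 fibroblasts, which express only B2 receptors. Antagonism of bradykinin-stimulated prostaglandin synthesis was measured and expressed as pA2. Agonist activity was also checked at concentrations up to 10 μM.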

The Ki is a dissociation constant, usually derived from enzyme kinetics or from competition with a known ligand. Read a low Ki as a stronger hold on the target.

For `CCCO[C@@H]1C[C@@H](C(=O)N2C3CCCCC3C[C@H]2C(=O)N[C@@H](CCCN=C(N)N)C(=O)O)N(C(=O)[C@H](CO)NC(=O)[C@@H](NC(=O)CNC(=O)[C@@H]2C[C@H](O)CN2C(=O)[C@@H]2CCCN2C(=O)[C@H](CCCN=C(N)N)NC(=O)[C@H](N)CCCN=C(N)N)c2cccs2)C1` (stereo partly drawn), the Kb in experiment [1] is 2.88 nM; in experiment [3] it was 0.251 nM. Also, in experiment [2], the Ki stood at 0.16 nM.
On to `CCCO[C@@H]1C[C@@H](C(=O)N2Cc3ccccc3C[C@H]2C(=O)N[C@@H](CCCN=C(N)N)C(=O)O)N(C(=O)[C@H](CO)NC(=O)[C@@H](NC(=O)CNC(=O)[C@@H]2C[C@H](O)CN2C(=O)[C@@H]2CCCN2C(=O)[C@H](CCCN=C(N)N)NC(=O)[C@H](N)CCCN=C(N)N)c2cccs2)C1`, for which the Kb was 24.5 nM in experiment [1] and 1.58 nM in experiment [3]. In addition, the affinity in experiment [2], expressed as Ki, was 0.77 nM.
Taken in the same sequence, the figures for `NC(N)=NCCC[C@@H](N)C(=O)N[C@@H](CCCN=C(N)N)C(=O)N1CCC[C@H]1C(=O)N1C[C@H](O)C[C@H]1C(=O)NCC(=O)N[C@@H](Cc1ccccc1)C(=O)N[C@@H](CO)C(=O)N[C@H](Cc1ccccc1)C(=O)N[C@@H](Cc1ccccc1)C(=O)N[C@@H](CCCN=C(N)N)C(=O)O` were 1510 nM, 10 nM and 57.9 nM.
`CO[C@@H]1C[C@@H](C(=O)N2Cc3ccccc3CC2C(=O)N[C@@H](CCCN=C(N)N)C(=O)O)N(C(=O)[C@H](CO)NC(=O)[C@@H](NC(=O)CNC(=O)[C@@H]2C[C@H](O)CN2C(=O)[C@@H]2CCCN2C(=O)[C@H](CCCN=C(N)N)NC(=O)[C@H](N)CCCN=C(N)N)c2cccs2)C1` (stereo partly drawn): the figures for the Kb in experiment [1] and in experiment [3] were 186 nM and 3.98 nM, respectively. For the same molecule, in experiment [2], the Ki was 2.12 nM.
The matching figures for `CCCO[C@H]1C[C@@H](C(=O)N2Cc3ccccc3C[C@H]2C(=O)N[C@@H](CCCN=C(N)N)C(=O)O)N(C(=O)[C@H](CO)NC(=O)[C@@H](NC(=O)CNC(=O)[C@@H]2C[C@H](O)CN2C(=O)[C@@H]2CCCN2C(=O)[C@H](CCCN=C(N)N)NC(=O)[C@H](N)CCCN=C(N)N)c2cccs2)C1`: 5750 nM, 158 nM and 144 nM.
The matching figures for `CO[C@H]1C[C@@H](C(=O)N2Cc3ccccc3C[C@H]2C(=O)N[C@@H](CCCN=C(N)N)C(=O)O)N(C(=O)[C@H](CO)NC(=O)[C@@H](NC(=O)CNC(=O)[C@@H]2C[C@H](O)CN2C(=O)[C@@H]2CCCN2C(=O)[C@H](CCCN=C(N)N)NC(=O)[C@H](N)CCCN=C(N)N)c2cccs2)C1`: 8910 nM, 251 nM and 102 nM.

The values are drawn from ChEMBL document CHEMBL1125194, “Probing the bradykinin receptor: mapping the geometric topography using ethers of hydroxyproline in novel peptides” (J Med Chem, 1991).
